Experimental data from different studies.
Lines come from different studies, so protocols differ.
Medium: plasma

CCN1CCN(Cc2ccc(NC(=O)c3ccc(C)c(NC(=O)c4cncc(-c5cccs5)c4)c3)cc2C(F)(F)F)CC1  CL/F (mouse; intraperitoneal, 20 mg/kg, single dose): 151 mL/min/kg
O=C(C=Cc1ccccc1)Nc1cc(-c2ccnc(N3CCC(O)CC3)c2)ccn1  Tmax (female Sprague-Dawley rat; intravenous, 5 mg/kg): 4.98 min
CCNCCCn1c2c(c3cc(OC)c(OC)cc3c1=O)C(=O)c1cc3c(nc1-2)OCO3  clearance (male CD-1 mouse; intravenous, 1 mg/kg): 107 mL/min/kg
Cc1cc2sc(N)nc2c2cccnc12  CL/F (female BALB/c mouse; intraperitoneal, 30 mg/kg, single dose): 11 mL/min/kg
CC(=Nc1ccc(N=Cc2cnccn2)cc1)N(C)C  Tmax (male Sprague-Dawley rat; oral, 200 mg/kg): 4.98 min
CC(=O)CC(=O)C1CC(C)C(=O)C1=O (stereo not drawn)  Tmax (male Sprague-Dawley rat; oral, 100 mg/kg): 4.8 min
N#C[C@@]12C[C@@H]1[C@@H](n1cnc3c(N[C@@H](C4CCC4)C4CC4)nc(I)nc31)[C@H](O)[C@@H]2O  Tmax (male Wistar rat; oral, 10 mg/kg): 120 min
Cc1cc([C@@H](C)Nc2ccccc2C(=O)O)c2nc(N3CCC(F)(F)CC3)c(C#N)c(=O)n2c1  clearance (male beagle dog; intravenous, 2 mg/kg): 64 mL/min/kg
CC1=NN(/C(=N/c2nnc(C)s2)Nc2ccc(C)c(C)c2)C(c2cc(F)c(F)c(F)c2)S1 (stereo not drawn)  clearance (male CD-1 mouse; intravenous, 1 mg/kg): 121 mL/min/kg
O=C1CCC(N2Cc3cc(NC(=O)c4cccc(F)c4)ccc3C2=O)C(=O)N1 (stereo not drawn)  clearance (female CD-1 mouse; intravenous, 3 mg/kg): 24 mL/min/kg
O=C1CC[C@H](N2Cc3cc(N4CCN(CC5CCN(c6ccc([C@@H]7c8ccc(O)cc8CC[C@@H]7c7ccccc7)cc6)CC5)CC4)ccc3C2=O)C(=O)N1  Tmax (female Sprague-Dawley rat; oral, 20 mg/kg, fed): 320 min
COc1cc2c3c(n(CCCNCCO)c(=O)c2cc1OC)-c1nc2c(cc1C3=O)OCO2  clearance (male CD-1 mouse; intravenous, 1 mg/kg): 107 mL/min/kg
O=C1CCC(N2Cc3cc(Nc4noc5cc(F)ccc45)ccc3C2=O)C(=O)N1 (stereo not drawn)  clearance (female CD-1 mouse; intravenous, 3 mg/kg): 55 mL/min/kg
Cc1c(C(=O)O)ccc2c3n(nc12)[C@@H]1[C@H](C3)N(CC2CC2)[C@@]2(C(=O)Nc3cc(Cl)ccc32)[C@H]1c1cccc(Cl)c1F  Cmax (male dog; oral, 2 mg/kg): 3.5 µM
N[C@@H](CC(=O)O)Cn1nnc(-c2ccc(Oc3ncc(Cl)cc3F)cc2)n1  Cmax (male beagle dog; oral, 0.5 mg/kg): 5.7 ng/mL
